The source made the active and inactive calls. No cut-off for these calls is given here. Positions of bridges follow the written chain, without caps; N, C: chain ends. Non-standard residues stand in square brackets, D forms with d. Residues, ends and D or L forms follow the SMILES beside them. ξ: configuration not given here. Phe(4-guanidino) = N=C(N)Nc1ccc(C[C@H](N)C(=O)O)cc1; ξNle = CCCCC(N)C(=O)O
How the values were obtained:
[1] = Inhibition of bovine trypsin using Tos-GPR-AMC as substrate preincubated for 30 mins followed by substrate addition
Cathepsin G = molecular target: T1, Cathepsin G (Homo sapiens, UniProt P08311); assay: Inhibition of human cathepsin G using Suc-AAPF-MCA as substrate after 30 mins
T1 sequence (P08311 whole entry): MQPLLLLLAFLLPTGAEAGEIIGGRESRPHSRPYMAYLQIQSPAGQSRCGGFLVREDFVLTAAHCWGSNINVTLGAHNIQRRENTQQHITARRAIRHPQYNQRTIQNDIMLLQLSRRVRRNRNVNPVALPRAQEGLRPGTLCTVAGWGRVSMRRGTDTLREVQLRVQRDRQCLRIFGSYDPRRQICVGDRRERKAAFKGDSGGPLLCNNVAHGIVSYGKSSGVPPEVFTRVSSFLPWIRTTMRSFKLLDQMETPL

[2] = Selectivity ratio of Ki for rat mast cell chymase to Ki for human cathepsin G
Procedure, shortened: (§1)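 Each Ki was determined after 30 min room-temperature protease–inhibitor equilibration, with chromogenic (405 nm) or fluorogenic (360/460 nm) substrate readout in Tris/NaCl buffer pH 8.0. Morrison Ki was fitted by non-linear regression, three independent triplicate experiments, and the off-target Ki was divided by the cathepsin G Ki.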

Homo sapiens [3] = organism: Homo sapiens; assay: Selectivity ratio of Ki for human PR3 to Ki for human cathepsin G
Procedure, shortened: as §1

Neutrophil elastase = molecular target: T2, Neutrophil elastase (Homo sapiens, UniProt P08246); assay: Inhibition of human neutrophil elastase using Suc(OMe)-AAPV-pNA as substrate after 30 mins
T2 sequence (P08246 whole entry): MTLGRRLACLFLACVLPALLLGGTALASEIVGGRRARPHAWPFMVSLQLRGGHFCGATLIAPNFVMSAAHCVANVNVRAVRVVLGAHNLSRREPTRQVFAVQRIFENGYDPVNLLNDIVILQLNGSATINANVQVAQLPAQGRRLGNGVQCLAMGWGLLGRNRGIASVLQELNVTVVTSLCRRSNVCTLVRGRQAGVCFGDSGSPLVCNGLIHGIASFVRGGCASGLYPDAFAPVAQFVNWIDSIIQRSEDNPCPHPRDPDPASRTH
Procedure, shortened: (§2)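 Inhibitor and protease were preincubated 30 min at room temperature. pNA substrate release was read at 405 nm for 5 min in 0.15 M NaCl, 0.1 M Tris·HCl pH 8.0, 0.005% Triton X-100, with 10% acetonitrile. Morrison Ki was obtained by non-linear regression from three independent triplicate experiments.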

Kallikrein-7 = Kallikrein-7 (Homo sapiens, UniProt P49862); assay: Inhibition of recombinant KLK7 (unknown origin) expressed in zymogen form in Pichia pastorisstrain X-33 using KHLY-pNA as substrate after 30 mins
Procedure, shortened: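 Pro-KLK7 from Pichia supernatant was cation-exchange purified, activated with enterokinase (37°C, 2 h), repurified, and active-site titrated with α1-antitrypsin. After 30 min room-temperature equilibration with inhibitor, pNA hydrolysis was followed at 405 nm for 5 min in Tris/NaCl/Triton buffer pH 8.0 with 10% acetonitrile. Morrison Ki came from three independent triplicate runs.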

[4] = molecular target: T3, Myeloblastin (Homo sapiens) (UniProt P24158); assay: Inhibition of human PR3 at 10000 nM using Suc(OMe)-AAPV-MCA as substrate after 30 mins relative to control
T3 sequence (whole entry): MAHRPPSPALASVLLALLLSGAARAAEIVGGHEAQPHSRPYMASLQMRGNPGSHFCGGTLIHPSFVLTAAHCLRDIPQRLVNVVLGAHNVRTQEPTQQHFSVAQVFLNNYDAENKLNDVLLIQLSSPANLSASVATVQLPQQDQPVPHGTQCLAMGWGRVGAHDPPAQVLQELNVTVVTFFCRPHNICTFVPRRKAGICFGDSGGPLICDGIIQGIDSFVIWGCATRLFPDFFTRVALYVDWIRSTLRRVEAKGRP

Homo sapiens [5] = organism: Homo sapiens; assay: Selectivity ratio of Ki for human neutrophil elastase to Ki for human cathepsin G
Procedure, shortened: as §1

Chymase = molecular target: T4, Chymase (Rattus norvegicus, UniProt P50339); assay: Inhibition of rat mast cell chymase using Suc-AAPF-pNA as substrate after 30 mins
T4 sequence (P50339 whole entry): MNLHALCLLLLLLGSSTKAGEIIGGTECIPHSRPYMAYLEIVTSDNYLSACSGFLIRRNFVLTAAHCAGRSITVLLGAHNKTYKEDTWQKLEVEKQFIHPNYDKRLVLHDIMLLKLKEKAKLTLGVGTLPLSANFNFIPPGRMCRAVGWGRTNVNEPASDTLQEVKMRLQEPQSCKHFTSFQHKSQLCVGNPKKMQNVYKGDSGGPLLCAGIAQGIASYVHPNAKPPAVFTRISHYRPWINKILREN
Procedure, shortened: as §2

Homo sapiens [6] = organism: Homo sapiens; assay: Selectivity ratio of Ki for recombinant KLK7 (unknown origin) to Ki for human cathepsin G
Procedure, shortened: as §1

[7] = Selectivity ratio of Ki for bovine chymotrypsin to Ki for human cathepsin G
Procedure, shortened: as §1

Myeloblastin = molecular target: T5, Myeloblastin (Homo sapiens, UniProt P24158); assay: Inhibition of human PR3 using Suc(OMe)-AAPV-MCA as substrate after 30 mins
T5 sequence (P24158 whole entry): T3 sequence (whole entry)
Procedure, shortened: (§3)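 Protease and inhibitor equilibrated 30 min at room temperature, then MCA substrate added in assay buffer (0.15 M NaCl, 0.1 M Tris·HCl pH 8.0, 0.005% Triton X-100). Fluorescence was read at ex 360/em 460 nm over 10 min. Morrison Ki was fitted by non-linear regression from three independent triplicate experiments.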

[8] = Inhibition of bovine chymotrypsin using Suc(OMe)-AAPV-MCA as substrate after 30 mins; set-up: species or system Bos taurus
Procedure, shortened: as §3

Prothrombin [9] = molecular target: T6, Prothrombin (Homo sapiens, UniProt P00734); assay: Inhibition of human alpha-thrombin at 10000 nM using Glt-Gly-Arg-MCA as substrate after 30 mins
Homo sapiens [10] = organism: Homo sapiens; assay: Selectivity ratio of Ki for human alpha-thrombin to Ki for human cathepsin G
Procedure, shortened: as §1

Prothrombin [11] = molecular target: T6, Prothrombin; assay: Inhibition of human alpha-thrombin using Glt-Gly-Arg-MCA as substrate after 30 mins
Procedure, shortened: as §3

[12] = Inhibition of bovine trypsin using Boc-QAR-MCA as substrate after 30 mins; set-up: species or system Bos taurus
Procedure, shortened: as §3

Bos taurus = organism: Bos taurus; assay: Inhibition of bovine chymotrypsin at 10000 nM using Suc(OMe)-AAPV-MCA as substrate after 30 mins relative to control
Plasminogen [13] = molecular target: T7, Plasminogen (Homo sapiens, UniProt P00747); assay: Inhibition of human plasmin at 10000 nM using Ac-RM(O2)YRpNA as substrate after 30 mins
[14] = Selectivity ratio of Ki for bovine trypsin to Ki for human cathepsin G
Procedure, shortened: as §1

Homo sapiens [15] = organism: Homo sapiens; assay: Selectivity ratio of Ki for human plasmin to Ki for human cathepsin G
Procedure, shortened: as §1

Plasminogen [16] = molecular target: T7, Plasminogen; assay: Inhibition of human plasmin using Ac-RM(O2)YRpNA as substrate after 30 mins
Procedure, shortened: as §2

[17] = molecular target: T8, Cathepsin G (Homo sapiens) (UniProt P08311); assay: Inhibition of human cathepsin G assessed as decrease in angiotensin-2 generation from angiotensin-1 at 100 nM after 1.5 to 3 hrs by RP-UPLC/mass spectroscopic method; details: in the assay text read “1.5 to 5 hrs” for “1.5 to 3 hrs”
T8 sequence (whole entry): T1 sequence (P08311 whole entry)
Procedure, shortened: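 Cathepsin G (10 nM) was incubated with angiotensin I (10 µM) in assay buffer, with or without inhibitor at 100 nM. Aliquots were taken at 1.5, 3 and 5 h and quenched with 2% TFA. Angiotensin I cleavage and angiotensin II formation were analysed by RP-UPLC and electrospray mass spectrometry.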

Chain of Kallikrein-7 (P49862 whole entry): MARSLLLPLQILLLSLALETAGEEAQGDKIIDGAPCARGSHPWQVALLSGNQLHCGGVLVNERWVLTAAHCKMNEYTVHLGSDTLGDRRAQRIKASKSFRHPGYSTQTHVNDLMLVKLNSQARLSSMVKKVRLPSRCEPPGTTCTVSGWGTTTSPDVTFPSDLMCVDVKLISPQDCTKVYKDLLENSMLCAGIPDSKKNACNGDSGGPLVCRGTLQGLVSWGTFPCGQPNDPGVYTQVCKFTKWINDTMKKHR
T7 sequence (P00747 97-580 limits assumed): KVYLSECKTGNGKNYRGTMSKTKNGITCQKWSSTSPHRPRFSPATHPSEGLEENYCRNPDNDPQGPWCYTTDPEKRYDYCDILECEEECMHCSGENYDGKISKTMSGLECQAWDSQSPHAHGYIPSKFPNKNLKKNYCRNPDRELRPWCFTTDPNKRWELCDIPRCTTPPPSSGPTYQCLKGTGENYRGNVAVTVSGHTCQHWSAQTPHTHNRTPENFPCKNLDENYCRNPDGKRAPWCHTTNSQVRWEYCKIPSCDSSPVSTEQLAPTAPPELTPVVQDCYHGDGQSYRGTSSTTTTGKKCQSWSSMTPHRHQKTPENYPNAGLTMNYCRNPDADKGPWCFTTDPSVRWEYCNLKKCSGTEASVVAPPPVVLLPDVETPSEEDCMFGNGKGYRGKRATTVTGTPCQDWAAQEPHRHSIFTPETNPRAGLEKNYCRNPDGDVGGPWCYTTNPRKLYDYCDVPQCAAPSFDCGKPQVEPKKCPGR
T7 sequence (P00747 581-810 limits assumed): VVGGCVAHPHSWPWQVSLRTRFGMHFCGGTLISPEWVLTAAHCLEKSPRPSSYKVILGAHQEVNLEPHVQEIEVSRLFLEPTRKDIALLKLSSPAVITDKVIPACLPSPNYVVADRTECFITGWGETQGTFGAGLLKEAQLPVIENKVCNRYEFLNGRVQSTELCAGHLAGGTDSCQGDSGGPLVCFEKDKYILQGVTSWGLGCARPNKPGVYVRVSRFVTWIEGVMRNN

Ki (Cathepsin G) [nM] | Ratio Ki [2] | Ratio Ki (Homo sapiens [3]) | Ki (Neutrophil elastase) [nM] | Ki (Kallikrein-7) [nM] | inhibition [4] [%] | Ratio Ki (Homo sapiens [5]) | Ki (Chymase) [nM] | Ratio Ki (Homo sapiens [6]) | Ratio Ki [7] | Ki (Myeloblastin) [nM] | Ki [8] [nM] | Compound | also measured
730 |  |  |  |  |  |  |  |  |  |  |  | CC[C@H](C)[C@@H]1NC(=O)[C@@H]2CCCN2C(=O)[C@@H]2CCCN2C(=O)[C@H]([C@@H](C)CC)NC(=O)[C@H](CO)NC(=O)[C@H](CCCCN)NC(=O)[C@H]([C@@H](C)O)NC(=O)[C@@H]2CSSC[C@H](NC1=O)C(=O)N[C@@H](Cc1ccccc1)C(=O)N1CCC[C@H]1C(=O)N[C@@H](CC(=O)O)C(=O)NCC(=O)N[C@@H](CCCNC(=N)N)C(=O)N2 | Ki [1]: 0.0017 nM
1.7 | 4.5 | > 5900 | 8900 | 130 | < 20 | 5200 | 7.7 | 76 | 83 | > 10000 | 140 | CCCCC1NC(=O)[C@@H]2CSSC[C@H](NC(=O)[C@H]([C@@H](C)CC)NC(=O)[C@@H]3CCCN3C(=O)[C@@H]3CCCN3C(=O)[C@H](CC(=O)O)NC(=O)[C@H](CO)NC(=O)[C@H](Cc3ccccc3)NC1=O)C(=O)N[C@@H](Cc1ccccc1)C(=O)N1CCC[C@H]1C(=O)N[C@@H](CC(N)=O)C(=O)NCC(=O)N[C@@H]([C@@H](C)O)C(=O)N2 (stereo partly drawn) (cyclo(CFPNGTC[ξNle]FSDPPI); disulfide 1-7) | 
0.89 |  | > 11000 | 12000 | 69 | < 20 | 13000 |  | 78 | 2.1 | > 10000 | 1.9 | CCCCC1NC(=O)[C@@H]2CSSC[C@H](NC(=O)[C@H]([C@@H](C)CC)NC(=O)[C@@H]3CCCN3C(=O)[C@@H]3CCCN3C(=O)[C@H]([C@@H](C)CC)NC(=O)[C@H](CO)NC(=O)[C@H](Cc3ccccc3)NC1=O)C(=O)N[C@@H](Cc1ccccc1)C(=O)N1CCC[C@H]1C(=O)N[C@@H](CC(N)=O)C(=O)NCC(=O)N[C@@H]([C@@H](C)O)C(=O)N2 (stereo partly drawn) (cyclo(CFPNGTC[ξNle]FSIPPI); disulfide 1-7) | 
1.6 | 12000 | > 6300 | 43000 | 740 | < 20 | 27000 | 19600 | 460 | > 6300 | > 10000 | > 10000 | CCCCC1NC(=O)[C@@H]2CSSC[C@H](NC(=O)[C@H]([C@@H](C)CC)NC(=O)[C@@H]3CCCN3C(=O)[C@@H]3CCCN3C(=O)[C@H](CC(=O)O)NC(=O)[C@H](CO)NC(=O)[C@H](Cc3ccc(NC(=N)N)cc3)NC1=O)C(=O)N[C@@H](Cc1ccccc1)C(=O)N1CCC[C@H]1C(=O)N[C@@H](CC(N)=O)C(=O)NCC(=O)N[C@@H]([C@@H](C)O)C(=O)N2 (stereo partly drawn) (cyclo(CFPNGTC[ξNle][Phe(4-guanidino)]SDPPI); disulfide 1-7) | inhibition (Prothrombin [9]): < 20%; Ratio Ki (Homo sapiens [10]): > 6300; Ki (Prothrombin [11]): > 10000 nM; Ki [12]: 580 nM; inhibition (Bos taurus): < 20%; inhibition (Plasminogen [13]): < 20%; Ratio Ki [14]: 360; Ratio Ki (Homo sapiens [15]): > 6300; Ki (Plasminogen [16]): > 10000 nM; inhibition [17]: Active
12 |  |  |  |  |  |  |  |  |  |  |  | CC[C@H](C)[C@@H]1NC(=O)[C@@H]2CCCN2C(=O)[C@@H]2CCCN2C(=O)[C@H](CC(=O)O)NC(=O)[C@H](CO)NC(=O)[C@H](CCCNC(=N)N)NC(=O)[C@H]([C@@H](C)O)NC(=O)[C@@H]2CSSC[C@H](NC1=O)C(=O)N[C@@H](CC(N)=O)C(=O)N1CCC[C@H]1C(=O)N[C@@H](CC(N)=O)C(=O)NCC(=O)N[C@@H]([C@@H](C)O)C(=O)N2 (cyclo(CNPNGTCTRSDPPI); disulfide 1-7) | 
490 |  |  |  |  |  |  |  |  |  |  |  | CC[C@H](C)[C@@H]1NC(=O)[C@@H]2CCCN2C(=O)[C@@H]2CCCN2C(=O)[C@H]([C@@H](C)CC)NC(=O)[C@H](CO)NC(=O)[C@H](CCCNC(=N)N)NC(=O)[C@H]([C@@H](C)O)NC(=O)[C@@H]2CSSC[C@H](NC1=O)C(=O)N[C@@H](CC(N)=O)C(=O)N1CCC[C@H]1C(=O)N[C@@H](CC(N)=O)C(=O)NCC(=O)N[C@@H]([C@@H](C)O)C(=O)N2 (cyclo(CNPNGTCTRSIPPI); disulfide 1-7) | 
